Measurements of several laboratories.
Each line is one published result; the experiments were not run side by side.
Target: Histamine H2 receptor (HRH2, Homo sapiens, UniProt P25021)

COCCOc1nc(-c2ccc(Cl)nc2)nc2c1CN(C(=O)c1ncn3ccccc13)CC2
inhibition (ligand displacement; 10 µM): -0.24%

O=C(c1ccc(Cl)cc1)N(Cc1ccccc1)C1CCCCC1
inhibition (cell-free assay; 10 µM): -27.3%

CCN(CC)c1ccc(C2Nc3ccc(C(=O)c4ccccc4)cc3NC3=C2C(=O)CC(C)(C)C3)cc1 (stereo not drawn)
inhibition (ligand displacement, radioligand; 10 µM): 38%

CCCNc1nc2ccccc2n1Cc1ccc(Cl)cc1
inhibition (ligand displacement; 10 µM): 83.3%

Cc1nc(N)sc1CCCNC(=N)NCCCCCCCCNC(=N)NCCCc1sc(N)nc1C
Emax (GTPγS binding, agonist, radiometric; cell membranes): 52%

O=C1N=C(N2CCCCN2)S/C1=C\c1ccc(F)cc1O
inhibition (ligand displacement, radioligand; 10 µM): < 10%

CCN(Cc1ccccc1C(F)(F)F)C(=O)C1CCN(S(=O)(=O)c2ccc3[nH]ncc3c2)CC1
inhibition (ligand displacement, radioligand; 10 µM): 5%

N#Cc1ccc(Nc2ccc3[nH]c(=O)[nH]c3c2)c(Cl)c1
inhibition (cell-free assay; 10 µM): 2.26%

O=C(c1ccc(F)cc1)N(Cc1ccccc1)C1CCCCC1
inhibition (cell-free assay; 10 µM): -3%

N=C(NCCCCCCCCCCCCN)NCCCc1c[nH]cn1
Emax (GTPγS binding, agonist, radiometric; cell membranes): 66%

O=C(Nc1ccc(S(=O)(=O)N2CCC(Cl)CC2)cc1)c1ccc([N+](=O)[O-])o1
inhibition (ligand displacement, radioligand; 10 µM): 10%

N#Cc1cc(Cn2c(N3CCCC3)nc3ccccc32)ccc1F
inhibition (ligand displacement; 10 µM): 64.1%
